Results: ChEMBL document CHEMBL4373670, “Selective in vitro anti-cancer activity of non-alkylating minor groove binders” (Medchemcomm, 2019)
Active and inactive are the calls of the source. No cut-off for these calls is given here.

What was measured:
HCT-116 [1] = assay: Induction of DNA damage in human HCT116 cells assessed as increase in gammaH2AX phosphorylation at ser139 at 0.25 uM to 1 uM incubated for 24 hrs by Western blot analysis
HCT-116 [2] = assay: Induction of DNA damage in human HCT116 cells assessed as increase in p53 expression at 0.25 uM to 1 uM incubated for 24 hrs by Western blot analysis; format: functional, cell-based
Procedure, shortened: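 HCT116 cells were treated for 24 h and lysed in RIPA buffer. 40 µg lysate was run on 15% SDS-PAGE and transferred to nitrocellulose. Blots were probed for phospho-S139 γH2AX (9F3, 1:1000), p53 (DO-1, 1:1000) and β-actin (C4, 1:40 000), then detected with HRP secondaries and ECL.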

SMILES: COc1cccc2c1C(=O)c1c(O)c3c(c(O)c1C2=O)C[C@@](O)(C(=O)CO)C[C@@H]3O[C@H]1C[C@H](N)[C@H](O)[C@H](C)O1
- Activity (HCT-116 [1]): Active
- Activity (HCT-116 [2]): Active
